Measurements as given in publication PMC9091619 (RSC Advances, 2018).
Read-outs that look alike come from different tables or passages of the source.

Columns and labels:
[1] = tested on: HL-60 (leukemia) cells; experiment: In vitro cytotoxicity, MTT/MTS cell viability assay, HL-60; format: cell-based, human; settings: read-out: IC50 ± SD, HL-60
How it was run: (§1)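 Human cancer lines from ATCC, grown in RPMI-1640 or DMEM with 10% FBS at 37 °C, 5% CO2. Seeding at 1 × 10^5 cells per mL: adherent cells 12 h before dosing, suspension cells at dosing. 48 h exposure to graded concentrations, in triplicate; cisplatin and paclitaxel as positive controls. MTS added for 4 h at 37 °C, lysis in 20% SDS–50% DMF, OD 490 nm. IC50 by Reed and Muench's method.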

[2] = tested on: SMMC-7721 (hepatoma cells); experiment: In vitro cytotoxicity, MTT/MTS cell viability assay, SMMC-7721; format: cell-based, human; settings: read-out: IC50 ± SD, SMMC-7721
How it was run: as §1

[3] = tested on: A-549 (lung cancer) cells; experiment: In vitro cytotoxicity, MTT/MTS cell viability assay, A-549; format: cell-based, human; settings: read-out: IC50 ± SD, A-549
How it was run: as §1

[4] = tested on: MCF-7 (breast cancer) cells; experiment: In vitro cytotoxicity, MTT/MTS cell viability assay, MCF-7; format: cell-based, human; settings: read-out: IC50 ± SD, MCF-7
How it was run: as §1

[5] = tested on: SW480 (colon cancer) cells; experiment: In vitro cytotoxicity, MTT/MTS cell viability assay, SW480; format: cell-based, human; settings: read-out: IC50 ± SD, SW480
How it was run: as §1

[6] = tested on: human normal pulmonary epithelial cells (BEAS-2B); experiment: Growth inhibitory effect on normal cells, BEAS-2B; format: cell-based; settings: for IC50: read-out: IC50 ± SD, BEAS-2B
[7] = tested on: five human cancer cell lines (HL-60, SMMC-7721, A-549, MCF-7 and SW480); experiment: Cytotoxicity against the panel of five tested cancer cell lines; format: cell-based; settings: for cytotoxicity against the tested cancer cell lines (in words): five tested cancer cell lines; for IC50: Homo sapiens, read-out: IC50 against all the tested cancer cell lines
How it was run: as §1

Compound | IC50 ([1]; Homo sapiens, HL-60, 48 h) | IC50 ([2]; Homo sapiens, SMMC-7721, 48 h) | IC50 ([3]; Homo sapiens, A549, 48 h) | IC50 ([4]; Homo sapiens, MCF7, 48 h) | IC50 ([5]; Homo sapiens, SW480, 48 h) | IC50 ([6]; Homo sapiens, BEAS-2B) | cytotoxicity against the tested cancer cell lines (in words) [7] | IC50 [7] | toxicity to BEAS-2B cells (in words) ([6]; BEAS-2B normal cells) | IC50 ([1]; HL-60 cells, 48 h exposure) | IC50 ([2]; SMMC-7721 cells, 48 h exposure) | IC50 ([3]; A-549 cells, 48 h exposure) | IC50 ([4]; MCF-7 cells, 48 h exposure) | IC50 ([5]; SW480 cells, 48 h exposure) | IC50 ([6]; BEAS-2B normal pulmonary epithelial cells)
COc1cccc2c1C(=O)c1c(O)c3c(c(O)c1C2=O)C[C@@](O)(C(=O)CO)C[C@@H]3O[C@H]1C[C@H](N)[C@H](O)[C@H](C)O1 [ADM, Adriamycin, reference compound] | 0.14 µM | 0.9 ± 0.03 µM | 0.3 ± 0.01 µM | 0.9 ± 0.02 µM | 0.11 ± 0.01 µM | > 40 µM |  |  |  |  |  |  |  |  | 
COc1c(O)cc2oc3cc(O)c(CC(O)C(C)(C)O)c(O)c3c(=O)c2c1CC=C(C)C (stereo not drawn) [Compound 2a, 1,3,6-Trihydroxy-2-(2,3-dihydroxy-3-methylbutyl)-7-methoxy-8-(3-methyl-2-butenyl)xanthone] | 18.2 ± 0.48 µM | 23.4 ± 1.29 µM | 19.8 ± 1.42 µM | 23.7 ± 0.64 µM | > 40 µM | 18.3 ± 0.51 µM | slightly decreased activity or comparative activity |  |  |  |  |  |  |  | 
COc1c(O)cc2oc3cc(O)c(CC=C(C)C)c(O)c3c(=O)c2c1CC(O)C(C)(C)O (stereo not drawn) [Compound 2b, 1,3,6-Trihydroxy-2-(3-methyl-2-butenyl)-7-methoxy-8-(2,3-dihydroxy-3-methylbutyl)xanthone] | > 40 µM | > 40 µM | > 40 µM | > 40 µM | > 40 µM |  |  | > 40 µM |  |  |  |  |  |  | 
COc1c(O)cc2oc3cc(O)c(CC(O)C(C)(C)O)c(O)c3c(=O)c2c1CC(O)C(C)(C)O (stereo not drawn) [Compound 2c, 1,3,6-Trihydroxy-7-methoxy-2,8-bis(2,3-dihydroxy-3-methylbutyl)-9H-xanthen-9-one] | > 40 µM | > 40 µM | > 40 µM | > 40 µM | > 40 µM |  | completely disappeared | > 40 µM |  |  |  |  |  |  | 
COc1c(O)cc2oc3cc(O)c(CC(O)C(C)(C)O)c(O)c3c(=O)c2c1CCC(C)C (stereo not drawn) [Compound 2d, 1,3,6-Trihydroxy-2-(2,3-dihydroxy-3-methylbutyl)-7-methoxy-8-isopentyl-9H-xanthen-9-one] | 21.6 ± 2.41 µM | 26.9 ± 3.75 µM | 36 ± 0.99 µM | > 40 µM | > 40 µM | > 40 µM | slightly decreased activity or comparative activity |  |  |  |  |  |  |  | 
COc1c(O)cc2oc3cc(O)c(CCC(C)C)c(O)c3c(=O)c2c1CC(O)C(C)(C)O (stereo not drawn) [Compound 2e, 1,3,6-Trihydroxy-2-isopentyl-7-methoxy-8-(2,3-dihydroxy-3-methylbutyl)-9H-xanthen-9-one] | 18.7 ± 0.23 µM | > 40 µM | > 40 µM | > 40 µM | > 40 µM | > 40 µM |  |  | non-cytotoxic |  |  |  |  |  | 
COc1cc2oc3cc(OC)c(OC)c(CC=C(C)C)c3c(=O)c2c(OC)c1CC(OC)C(C)(C)OC (stereo not drawn) [Compound 2i, 2-(2,3-Dimethoxy-3-methylbutyl)-1,3,6,7-tetramethoxy-8-(3-methylbut-2-en-1-yl)-9H-xanthen-9-one] | > 40 µM | > 40 µM | > 40 µM | > 40 µM | > 40 µM |  | disappearance of cytotoxicity |  |  |  |  |  |  |  | 
COc1cc2oc3cc(OC)c(OC)c(CCC(C)C)c3c(=O)c2c(OC)c1CC(OC)C(C)(C)OC (stereo not drawn) [Compound 2j, 2-(2,3-Dimethoxy-3-methylbutyl)-8-isopentyl-1,3,6,7-tetramethoxy-9H-xanthen-9-one] | > 40 µM | > 40 µM | > 40 µM | > 40 µM | > 40 µM |  | disappearance of cytotoxicity |  |  |  |  |  |  |  | 
COc1c(O)cc2oc3cc(O)c(CC=C(C)C)c(O)c3c(=O)c2c1CC1OC1(C)C (stereo not drawn) [Compound 2l, 1-((3,3-Dimethyloxiran-2-yl)methyl)-3,6,8-trihydroxy-2-methoxy-7-(3-methylbut-2-en-1-yl)-9H-xanthen-9-one] | > 40 µM | > 40 µM | > 40 µM | > 40 µM | > 40 µM |  |  | > 40 µM |  |  |  |  |  |  | 
COc1c(O)cc2oc3cc(O)c(CCC(C)(C)O)c(O)c3c(=O)c2c1CC=C(C)C [Compound 2n, 1,3,6-Trihydroxy-2-(3-hydroxy-3-methylbutyl)-7-methoxy-8-(3-methylbut-2-en-1-yl)-9H-xanthen-9-one] | 14.4 ± 0.05 µM | 26.3 ± 1.04 µM | 17 ± 0.77 µM | 24.6 ± 0.47 µM | 22.7 ± 2.35 µM | 29.3 ± 1.02 µM | slightly decreased activity or comparative activity |  |  |  |  |  |  |  | 
O=c1c2ccc(O)cc2oc2cc(O)cc(O)c12 [Compound 2u, 1,3,6-Trihydroxy-9H-xanthen-9-one] | > 40 µM | > 40 µM | > 40 µM | > 40 µM | > 40 µM |  |  |  |  |  |  |  |  |  | 
N.N.[Cl][Pt][Cl] [DDP, Cisplatin, reference compound] |  |  |  |  |  |  |  |  |  | 3.19 ± 0.18 µM | 18 ± 0.49 µM | 13.8 ± 0.74 µM | 28.4 ± 3.71 µM | 14.8 ± 2.15 µM | > 40 µM
Mangostanin [Compound 2m] |  |  |  |  |  |  | slightly decreased activity or comparative activity |  |  | > 40 µM |  | > 40 µM | > 40 µM | > 40 µM | 
